Holding throughout (type): functional, cell-based
For one experiment, the system named is HepG2. The experiment can be described thus: Cytotoxicity against human HepG2 cells after 3 days by MTT assay. The conditions noted are these: HepG2, 72 h. The gist of the method:
(§1)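 Cells kept in RPMI-1640 with 10% calf serum. Exponentially growing cells seeded at 4 × 10⁴ cells/mL, then medium replaced with fresh medium holding test compound (controls got solvent only). After incubation, MTT added for a further 4 h at 37 °C and formazan dissolved in DMSO. Read by OD. %inhibition = (OD control − OD test)/OD control × 100. Compounds giving ≥70% inhibition in a one-dose prescreen were serially diluted (0.06–0.002 range) for IC50.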

Another experiment relates to MCF7. Briefly: Cytotoxicity against human MCF7 cells after 3 days by MTT assay. Particulars: MCF7, 72 h. The gist of the method:
as §1

A further experiment has as its system HeLa. The experiment can be described thus: Cytotoxicity against human HeLa cells after 3 days by MTT assay. Particulars: 72 h. In outline:
as §1

Each structure is given as a SMILES string.

As for `Cc1ccc2nc(C)n(NC(=O)CC#N)c(=O)c2c1`, the concentration for half-maximal inhibition (IC50) was 55 µM in the experiment on HepG2, 40 µM in the experiment with MCF7 and 30 µM in the experiment with HeLa.

Consider `Cc1ccc2nc(C)n(NC(=O)/C(C#N)=C/c3ccccc3)c(=O)c2c1`, for which the figures for the IC50 with HepG2, in the experiment with MCF7 and with HeLa were 14 µM, 9 µM and 13 µM, respectively.

For the compound `Cc1ccc(/C=C(\C#N)C(=O)Nn2c(C)nc3ccc(C)cc3c2=O)cc1`, the IC50 in the experiment with HepG2 was 12 µM; with MCF7, 10 µM; in the experiment with HeLa, 9 µM.

Take `Cc1ccc2nc(C)n(NC(=O)/C(C#N)=C/c3ccc(Cl)cc3)c(=O)c2c1`: the IC50 in the experiment on HepG2 is 9 µM; in the experiment with MCF7, 12 µM; with HeLa, 12 µM.

With `Cc1ccc2nc(C)n(NC(=O)/C(C#N)=C/c3ccc([N+](=O)[O-])cc3)c(=O)c2c1`, the results for the 50% inhibitory concentration (IC50) in the experiment with HepG2, in the experiment with MCF7 and with HeLa were 10 µM, 12 µM and 15 µM, respectively.

Consider `Cc1ccc2nc(C)n(NC(=O)/C(C#N)=C/c3cccc(O)c3)c(=O)c2c1`, for which the figures for the IC50 with HepG2, in the experiment with MCF7 and in the experiment on HeLa were 14 µM, 15 µM and 14 µM, respectively.

In the case of `Cc1ccc2nc(C)n(NC(=O)/C(C#N)=C/c3ccc(O)cc3)c(=O)c2c1`, the values for the IC50 in the experiment on HepG2, in the experiment on MCF7 and in the experiment with HeLa were 13 µM, 14 µM and 13 µM, respectively.

On to `Cc1ccc2nc(C)n(NC(=O)/C(C#N)=C/c3ccc(O)c(O)c3)c(=O)c2c1`, for which the half-inhibitory concentration (IC50) in the experiment with HepG2, in the experiment with MCF7 and in the experiment on HeLa was 8 µM throughout.

Consider `Cc1ccc2nc(C)n(NC(=O)c3cc4ccccc4oc3=N)c(=O)c2c1`, for which the half-inhibitory concentration (IC50) was 23 µM in the experiment with HepG2, 17 µM in the experiment on MCF7 and 38 µM in the experiment on HeLa.

Consider `Cc1ccc2nc(C)n(-n3c(N)cc(N)c(C#N)c3=O)c(=O)c2c1`, for which the IC50 in the experiment on HepG2 was 17 µM; in the experiment with MCF7, 10 µM; with HeLa, 15 µM.

On to `Cc1ccc2nc(C)n(-n3c(O)cc(N)c(C#N)c3=O)c(=O)c2c1`, for which the IC50 in the experiment on HepG2 was 41 µM; with MCF7 it was 26 µM; in the experiment with HeLa it was 45 µM.

`Cc1ccc2nc(C)n(-n3c(N)c(C#N)c(-c4ccccc4)c(C#N)c3=O)c(=O)c2c1`: the figures for the IC50 in the experiment on HepG2, in the experiment with MCF7 and with HeLa were 10 µM, 8 µM and 5 µM, respectively.

For the compound `CCOC(=O)c1c(-c2ccccc2)c(C#N)c(=O)n(-n2c(C)nc3ccc(C)cc3c2=O)c1N`, the figures for the half-maximal inhibitory concentration (IC50) with HepG2, with MCF7 and in the experiment with HeLa were 52 µM, 17 µM and 21 µM, respectively.

For `Cc1ccc2nc(C)n(NC(=O)c3sc(N)c(C#N)c3N)c(=O)c2c1`, the IC50 in the experiment with HepG2 was found to be 15 µM; with MCF7, 10 µM; with HeLa, 15 µM.

In the case of `CCOC(=O)c1c(N)sc(C(=O)Nn2c(C)nc3ccc(C)cc3c2=O)c1N`, the IC50 was 22 µM in the experiment with HepG2, 16 µM in the experiment with MCF7 and 23 µM in the experiment on HeLa.

`Cc1ccc2nc(C)n(NC(=O)c3sc4c(c3N)CCCC4)c(=O)c2c1`: the values for the IC50 in the experiment with HepG2, in the experiment on MCF7 and in the experiment with HeLa were 22 µM, 18 µM and 31 µM, respectively.

Regarding `Cc1ccc2nc(C)n(NC(=O)c3sc(=S)n(-c4ccccc4)c3N)c(=O)c2c1`, the IC50 with HepG2 came out at 27 µM; in the experiment on MCF7, 13 µM; with HeLa, 35 µM.

In the case of `Cc1ccc2nc(C)n(NC(=O)c3sc(=S)n(Cc4ccccc4)c3N)c(=O)c2c1`, the IC50 in the experiment on HepG2 was determined as 32 µM; in the experiment on MCF7, 10 µM; with HeLa, 26 µM.

For the compound `Cc1ccc2nc(C)n(NC(=O)/C(C#N)=N/Nc3ccccc3)c(=O)c2c1`, the IC50 in the experiment with HepG2 is 12 µM; in the experiment with MCF7, 19 µM; with HeLa, 79 µM.

Regarding `Cc1ccc2nc(C)n(NC(=O)/C(C#N)=N/Nc3ccc(S(N)(=O)=O)cc3)c(=O)c2c1`, the 50% inhibitory concentration (IC50) came out at 9 µM with HepG2, 9 µM with MCF7 and 12 µM in the experiment with HeLa.

Consider `COc1cccc2c1C(=O)c1c(O)c3c(c(O)c1C2=O)C[C@@](O)(C(=O)CO)C[C@@H]3O[C@H]1C[C@H](N)[C@H](O)[C@H](C)O1` [DOXORUBICIN], for which the figures for the 50% inhibitory concentration (IC50) in the experiment with HepG2 and in the experiment with HeLa were 9 µM and 8 µM, respectively.

Source of the values: ChEMBL document CHEMBL2034831, “Quinazoline-tyrphostin as a new class of antitumor agents, molecular properties prediction, synthesis and biological testing” (Eur J Med Chem, 2012).
